Reference: ChEMBL document CHEMBL1155883, “5-Alkyl-6-benzyl-2-(2-oxo-2-phenylethylsulfanyl)pyrimidin-4(3H)-ones, a series of anti-HIV-1 agents of the dihydro-alkoxy-benzyl-oxopyrimidine family with peculiar structure-activity relationship profile” (J Med Chem, 2008)
pEC50: −log10 of the molar value.

Legend:
[1] = test system: Human immunodeficiency virus 1; test: Antiviral activity against HIV1 NL4-3 in human MT4 cells assessed as inhibition of virus-induced cytopathogenicity by MTT assay; assay type: functional, organism-based; conditions: Human immunodeficiency virus 1, NL4-3, MT4
Summary of the method: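 MT-4 lymphoid cells infected with wild-type HIV-1 NL4-3 in the presence of a range of compound concentrations. Viable cells were counted by MTT colorimetric read-out at day 5 post-infection. EC50 is the concentration giving 50% protection from virus-induced cytopathic effect. Means ± SD from at least two or three experiments.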

[2] = Cytotoxicity against human MT4 cells by MTT assay; assay type: cell-based
Summary of the method: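 Mock-infected MT-4 cells were exposed to a range of compound concentrations. Viability was read by MTT at day 5. CC50 is the concentration that kills 50% of uninfected cells. The top concentration was limited by compound precipitation in culture medium. Means ± SD from at least two or three experiments.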

[3] = Selectivity index, ratio of CC50 for human MT4 cells to EC50 for HIV1 NL4-3; assay type: toxicity, cell-based; conditions: read-out: Ratio CC50/EC50
Summary of the method: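 Computed as CC50/EC50. CC50 comes from MTT viability of mock-infected MT-4 cells and EC50 from MTT protection of NL4-3-infected MT-4 cells, both read at day 5.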

[4] = test system: Human immunodeficiency virus 1; test: Antiviral activity against HIV1 isolates with reverse transcriptase K103N mutation in human MT4 cells assessed as inhibition of virus-induced cytopathogenicity by MTT assay; assay type: functional, organism-based; conditions: Human immunodeficiency virus 1, MT4
Summary of the method: (§1)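 MT-4 lymphoid cells infected with HIV-1 carrying RT K103N, Y181C or Y188L, in the presence of different drug concentrations. Viable cells counted at day 5 postinfection by MTT colorimetric assay. EC50 is the concentration that inhibits 50% of the HIV-induced cytopathic effect.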

[5] = test system: Human immunodeficiency virus 1; test: Antiviral activity against HIV1 isolates with reverse transcriptase Y181C mutation in human MT4 cells assessed as inhibition of virus-induced cytopathogenicity by MTT assay; assay type: functional, organism-based; conditions: Human immunodeficiency virus 1, MT4; summary of the method: as §1
[6] = test system: Human immunodeficiency virus 1; test: Resistance index, ratio of EC50 for drug-resistant HIV1 isolate with reverse transcriptase Y181C mutation to EC50 for wild type HIV1 NL4-3; assay type: functional
Summary of the method: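 Fold resistance is the EC50 against the K103N, Y181C or Y188L mutant strain divided by the EC50 against wt NL4-3. Each EC50 is from MT-4 cells infected in the presence of different drug concentrations, with viability read by MTT at day 5 postinfection.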

[7] = test system: Human immunodeficiency virus 1; test: Antiviral activity against HIV1 isolates with reverse transcriptase Y188L mutation in human MT4 cells assessed as inhibition of virus-induced cytopathogenicity by MTT assay; assay type: functional, organism-based; conditions: Human immunodeficiency virus 1, MT4; summary of the method: as §1
[8] = test system: Human immunodeficiency virus 1; test: Resistance index, ratio of ID50 for reverse transcriptase K103N mutant to IC50 for wild-type HIV1 sreverse transcriptase
Summary of the method: (§2)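 Recombinant wt and K103N, L100I or Y181I HIV-1 RT (>95% pure), 2-4 nM. RNA-dependent DNA polymerase assay on 0.5 µg poly(rA)/oligo(dT) 10:1 (0.3 µM 3'-OH ends) with 10 µM [3H]-dTTP and 8% final DMSO. Aliquots taken every 2 min. Inhibitor range 0.2-5× ID50, fitted to a noncompetitive model. Fold resistance is mutant ID50 divided by wt ID50.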

[9] = test system: Human immunodeficiency virus 1; test: Resistance index, ratio of ID50 for reverse transcriptase Y181I mutant to IC50 for wild-type HIV1 reverse transcriptase; summary of the method: as §2
[10] = target: Human immunodeficiency virus type 1 reverse transcriptase (Human immunodeficiency virus 1) (UniProt Q72547)
[11] = test system: Human immunodeficiency virus type 1 reverse transcriptase (Human immunodeficiency virus 1), Q72547 [K103N]
[12] = test system: Human immunodeficiency virus type 1 reverse transcriptase (Human immunodeficiency virus 1), Q72547 [Y181I]
[13] = test system: Human immunodeficiency virus type 1 reverse transcriptase (Human immunodeficiency virus 1), Q72547 [L100I]
[14] = test system: Human immunodeficiency virus 1; test: Resistance index, ratio of ID50 for reverse transcriptase L100I mutant to IC50 for wild-type HIV1 reverse transcriptase; summary of the method: as §2

SMILES | pEC50 [1] | CC50 [2] [µM] | selectivity ratio [3] | pEC50 [4] | pEC50 [5] | Ratio EC50 [6] | pEC50 [7] | Ratio [8] | Ratio [9] | ID50 [10] [µM] | ID50 [11] [µM] | ID50 [12] [µM] | ID50 [13] [µM] | Ratio [14]
CC(C)Sc1nc(Cc2c(F)cccc2F)cc(=O)[nH]1 | 7.77 | > 84 | > 4940 | – | – | – | – | – | – | – | – | – | – | –
COc1ccc(C(=O)CSc2nc(Cc3cccc4ccccc34)c(C(C)C)c(=O)[nH]2)cc1 | 7.52 | 203 | 6770 | – | – | – | – | – | – | – | – | – | – | –
CCc1c(Cc2c(F)cccc2F)nc(SCC(=O)c2ccc(OC)cc2)[nH]c1=O | 8.05 | > 58 | > 6440 | < 4.24 | 6.60 | 28 | < 4.24 | 110 | 19 | 0.031 | 3.41 | 0.58 | > 40 | –
Cc1c(Cc2c(F)cccc2F)nc(SCc2cccnc2)[nH]c1=O | 5.23 | > 70 | > 12 | – | – | – | – | – | – | – | – | – | – | –
Cc1ccc(CSc2nc(Cc3c(F)cccc3F)c(C)c(=O)[nH]2)c(C)c1 | 6.40 | > 65 | > 162 | – | – | – | – | – | – | – | – | – | – | –
O=C(CSc1nc(Cc2c(Cl)cccc2Cl)cc(=O)[nH]1)c1ccc(F)cc1 | 6.11 | > 59 | > 76 | < 4.23 | < 4.23 | – | < 4.23 | 46 | 46 | 0.21 | 9.7 | 9.7 | 26.1 | 124
Cc1c(Cc2c(F)cccc2F)nc(SCc2ccccc2)[nH]c1=O | 6.89 | > 70 | > 538 | – | – | – | – | – | – | – | – | – | – | –
O=C1Nc2ccc(Cl)cc2[C@@](C#CC2CC2)(C(F)(F)F)O1 [EFAVIRENZ] | 8.15 | > 3 | – | 6.41 | 7.36 | – | – | – | – | – | – | – | – | –
O=c1cc(Cc2c(F)cccc2F)nc(Sc2ccccc2)[nH]1 | 5.85 | > 76 | > 54 | – | – | – | – | – | – | – | – | – | – | –
Cc1c(Cc2c(F)cccc2F)nc(SCc2ccc([N+](=O)[O-])cc2)[nH]c1=O | 5.92 | > 37 | > 31 | – | – | – | – | – | – | – | – | – | – | –
O=c1cc(Cc2c(F)cccc2F)nc(SCc2c(F)cccc2F)[nH]1 | 6.00 | > 66 | > 66 | – | – | – | – | – | – | – | – | – | – | –
Cc1c(Cc2c(F)cccc2F)nc(SCc2ccccn2)[nH]c1=O | 5.00 | > 70 | > 7 | – | – | – | – | – | – | – | – | – | – | –
COc1ccc(C(=O)CSc2nc(Cc3c(F)cccc3Cl)c(C(C)C)c(=O)[nH]2)cc1 | 9.00 | > 11 | > 11000 | < 4.96 | 6.80 | 160 | < 4.96 | – | – | 0.0007 | > 40 | > 40 | > 40 | –
O=c1cc(Cc2c(F)cccc2F)nc(SCc2ccccc2)[nH]1 | 7.00 | > 73 | > 730 | – | – | – | – | – | – | – | – | – | – | –
COc1ccc(C(=O)CSc2nc(Cc3c(Cl)cccc3Cl)c(C(C)C)c(=O)[nH]2)cc1 | 9.40 | > 14 | > 35000 | < 4.85 | 6.64 | 575 | < 4.85 | – | 1220 | 0.014 | > 40 | 17.1 | > 40 | –
Cc1c(Cc2c(F)cccc2F)nc(SCc2ccncc2)[nH]c1=O | 7.22 | > 70 | > 1170 | – | – | – | – | – | – | – | – | – | – | –

SMILES | pEC50 [1] | CC50 [2] [µM] | selectivity ratio [3] | pEC50 [4] | pEC50 [5] | Ratio EC50 [6] | pEC50 [7] | Ratio [8] | Ratio [9] | ID50 [10] [µM] | ID50 [11] [µM] | ID50 [12] [µM] | ID50 [13] [µM] | Ratio [14]
COc1ccc(C(=O)CSc2nc(Cc3c(Cl)cccc3Cl)cc(=O)[nH]2)cc1 | 5.91 | > 11 | > 9 | < 4.96 | < 4.96 | – | < 4.96 | 694 | 2 | 0.054 | 37.5 | 0.11 | > 40 | –
Cc1c(Cc2c(Cl)cccc2Cl)nc(SCC(=O)c2ccc(F)cc2)[nH]c1=O | 7.34 | > 57 | > 1240 | < 4.24 | < 4.24 | – | < 4.24 | – | 4 | 0.19 | > 40 | 0.8 | 10.7 | 56
O=C(CSc1nc(Cc2c(F)cccc2F)cc(=O)[nH]1)c1ccc(Cl)cc1 | 5.01 | > 61 | > 6 | – | – | – | – | – | – | – | – | – | – | –
COc1ccc(C(=O)CSc2nc(Cc3c(Cl)cccc3Cl)c(C)c(=O)[nH]2)cc1 | 7.17 | > 56 | > 836 | < 4.25 | 5.92 | 18 | < 4.25 | – | 5 | 0.094 | > 40 | 0.46 | > 40 | –
O=C(CSc1nc(Cc2c(F)cccc2Cl)cc(=O)[nH]1)c1ccc(F)cc1 | 6.54 | > 61 | > 210 | < 4.21 | 4.86 | 48 | < 4.21 | 22 | 10 | 0.93 | 20.7 | 9.2 | > 40 | –
O=C(CSc1nc(Cc2c(F)cccc2F)cc(=O)[nH]1)c1ccccc1 | 6.00 | > 67 | > 67 | – | – | – | – | – | – | – | – | – | – | –
COc1ccc(C(=O)CSc2nc(Cc3c(F)cccc3F)c(C)c(=O)[nH]2)cc1 | 7.32 | > 60 | > 1250 | < 4.22 | 6.19 | 13 | < 4.22 | 87 | 4 | 0.26 | 22.7 | 1.17 | > 40 | –
CC(C)c1c(Cc2c(Cl)cccc2Cl)nc(SCC(=O)c2ccc(F)cc2)[nH]c1=O | 7.19 | > 54 | > 844 | < 4.27 | < 4.27 | – | < 4.27 | – | 1530 | 0.02 | – | 30.6 | – | –
CC(C)c1c(Cc2c(F)cccc2Cl)nc(SCC(=O)c2ccc(F)cc2)[nH]c1=O | 8.40 | > 56 | > 14000 | < 4.25 | 6.25 | 140 | < 4.26 | 1670 | – | 0.024 | 40 | > 40 | – | –
O=C(CSc1nc(Cc2c(F)cccc2F)cc(=O)[nH]1)c1ccc([N+](=O)[O-])cc1 | 5.08 | 22 | > 3 | – | – | – | – | – | – | – | – | – | – | –
O=c1cc(Cc2c(F)cccc2F)nc(SCCc2ccccc2)[nH]1 | 6.52 | > 70 | > 233 | – | – | – | – | – | – | – | – | – | – | –
O=c1cc(Cc2c(F)cccc2F)nc(SCCCc2ccccc2)[nH]1 | 6.70 | 32 | 160 | – | – | – | – | – | – | – | – | – | – | –
CC(=O)CSc1nc(Cc2c(F)cccc2F)cc(=O)[nH]1 | 5.51 | > 81 | > 26 | – | – | – | – | – | – | – | – | – | – | –
COc1ccc(C(=O)CSc2nc(Cc3c(F)cccc3Cl)cc(=O)[nH]2)cc1 | 5.81 | > 12 | > 8 | < 4.92 | < 4.92 | – | < 4.92 | 243 | – | 0.014 | 3.4 | > 40 | 0.5 | 36
Cc1c(Cc2c(F)cccc2F)nc(SC(C)C)[nH]c1=O | 8.22 | > 77 | > 12800 | – | – | – | – | – | – | – | – | – | – | –
Cc1cc(C)cc(CSc2nc(Cc3c(F)cccc3F)c(C)c(=O)[nH]2)c1 | 4.85 | > 65 | > 5 | – | – | – | – | – | – | – | – | – | – | –
